Data reported in ChEMBL document CHEMBL3877267, “Synthesis, biological evaluation and molecular modeling of 1-oxa-4-thiaspiro- and 1,4-dithiaspiro[4.5]decane derivatives as potent and selective 5-HT1A receptor agonists” (Eur J Med Chem, 2017).
Activity calls are given as the source filed them. The rule behind the calls is not given here.

Key:
[1] = Cytotoxicity against human SH-SY5Y cells assessed as reduction in cell viability after 24 hrs by MTT assay; format: toxicity, cell-based
Procedure, shortened: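 SH-SY5Y cells in DMEM with 10% heat-inactivated FBS, 2 mM L-glutamine, penicillin/streptomycin, 37 °C, 5% CO2; seeded 10,000 cells/well and incubated overnight. Compounds added at 0.1-100 μM for 24 h at 37 °C. MTT (0.5% w/v) added for 3 h, cells lysed in DMSO/EtOH 1:1, absorbance at 570 nm. IC50 taken as the concentration giving 50% growth inhibition.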

[2] = biological target: T1, Alpha-1D adrenergic receptor (Homo sapiens, UniProt P25100); assay: Displacement of [3H]prazosin from recombinant human alpha1d adrenergic receptor expressed in CHO cell membranes after 30 mins by TopCount liquid scintillation counting method
T1 sequence (P25100 whole entry): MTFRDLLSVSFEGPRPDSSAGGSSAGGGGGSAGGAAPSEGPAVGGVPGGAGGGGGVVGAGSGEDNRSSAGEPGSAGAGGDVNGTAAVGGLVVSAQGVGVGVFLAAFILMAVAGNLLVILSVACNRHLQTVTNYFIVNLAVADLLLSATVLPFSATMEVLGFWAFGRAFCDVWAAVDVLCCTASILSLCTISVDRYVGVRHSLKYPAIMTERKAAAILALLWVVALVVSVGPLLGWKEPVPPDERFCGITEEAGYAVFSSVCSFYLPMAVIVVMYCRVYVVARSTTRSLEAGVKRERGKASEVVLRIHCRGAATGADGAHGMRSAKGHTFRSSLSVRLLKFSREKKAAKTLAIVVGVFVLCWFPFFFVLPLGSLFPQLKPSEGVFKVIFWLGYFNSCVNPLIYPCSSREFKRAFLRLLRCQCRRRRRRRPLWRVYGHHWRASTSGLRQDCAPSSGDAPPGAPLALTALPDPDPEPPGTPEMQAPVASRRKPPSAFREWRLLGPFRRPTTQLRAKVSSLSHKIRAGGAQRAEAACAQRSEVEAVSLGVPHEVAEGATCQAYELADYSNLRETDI
Procedure, shortened: (§1)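 Membranes from CHO cells stably expressing each human α1 subtype (70 µg protein), incubated in 50 mM Tris pH 7.4 with 0.1–0.4 nM [3H]prazosin and competitor (1 pM–1 µM) for 30 min at 25 °C. Nonspecific binding defined with 10 µM tamsulosin. Filtration and scintillation counting.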

[3] = biological target: T2, Alpha-1B adrenergic receptor (Homo sapiens, UniProt P35368); assay: Displacement of [3H]prazosin from recombinant human alpha1b adrenergic receptor expressed in CHO cell membranes after 30 mins by TopCount liquid scintillation counting method
T2 sequence (P35368 whole entry): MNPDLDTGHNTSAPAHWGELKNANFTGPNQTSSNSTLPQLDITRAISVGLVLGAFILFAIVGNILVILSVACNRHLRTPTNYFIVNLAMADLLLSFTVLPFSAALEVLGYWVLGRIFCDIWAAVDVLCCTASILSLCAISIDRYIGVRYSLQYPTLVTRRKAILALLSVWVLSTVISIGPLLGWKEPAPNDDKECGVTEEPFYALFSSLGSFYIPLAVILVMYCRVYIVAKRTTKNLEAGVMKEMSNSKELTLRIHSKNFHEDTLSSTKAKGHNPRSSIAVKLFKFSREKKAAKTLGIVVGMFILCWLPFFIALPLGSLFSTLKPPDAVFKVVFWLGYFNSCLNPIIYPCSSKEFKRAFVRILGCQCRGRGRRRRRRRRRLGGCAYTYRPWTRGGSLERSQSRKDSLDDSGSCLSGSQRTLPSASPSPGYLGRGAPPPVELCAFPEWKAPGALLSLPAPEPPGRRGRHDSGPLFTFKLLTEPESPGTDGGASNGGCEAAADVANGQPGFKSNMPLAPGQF
Procedure, shortened: as §1, with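 “counting. Ki by Cheng–Prusoff; pKi mean of 2–3 experiments in duplicate.” for “counting.”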

[4] = biological target: T3, Alpha-1A adrenergic receptor (Homo sapiens, UniProt P35348); assay: Displacement of [3H]prazosin from recombinant human alpha1a adrenergic receptor expressed in CHO cell membranes after 30 mins by TopCount liquid scintillation counting method; procedure, shortened: as §1
T3 sequence (P35348 whole entry): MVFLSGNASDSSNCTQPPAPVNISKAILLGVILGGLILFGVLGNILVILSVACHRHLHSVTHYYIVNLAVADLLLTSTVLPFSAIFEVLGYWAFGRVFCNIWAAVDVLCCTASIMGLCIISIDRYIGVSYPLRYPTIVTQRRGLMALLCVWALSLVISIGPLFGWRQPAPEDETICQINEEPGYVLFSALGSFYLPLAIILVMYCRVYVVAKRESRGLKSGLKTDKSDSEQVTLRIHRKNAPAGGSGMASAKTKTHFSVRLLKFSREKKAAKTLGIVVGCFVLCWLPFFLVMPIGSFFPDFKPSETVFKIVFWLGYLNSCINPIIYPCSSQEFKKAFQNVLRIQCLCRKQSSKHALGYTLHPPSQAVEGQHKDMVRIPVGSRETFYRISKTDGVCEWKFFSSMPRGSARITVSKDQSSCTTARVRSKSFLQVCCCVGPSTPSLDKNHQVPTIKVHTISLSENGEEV

[5] = biological target: T4, 5-hydroxytryptamine receptor 1A (Homo sapiens, UniProt P08908); assay: Displacement of [3H]8-OH-DPAT from recombinant human 5-HT1A receptor expressed in HeLa cell membranes after 30 mins by TopCount liquid scintillation counting method; format: cell-based
T4 sequence (P08908 whole entry): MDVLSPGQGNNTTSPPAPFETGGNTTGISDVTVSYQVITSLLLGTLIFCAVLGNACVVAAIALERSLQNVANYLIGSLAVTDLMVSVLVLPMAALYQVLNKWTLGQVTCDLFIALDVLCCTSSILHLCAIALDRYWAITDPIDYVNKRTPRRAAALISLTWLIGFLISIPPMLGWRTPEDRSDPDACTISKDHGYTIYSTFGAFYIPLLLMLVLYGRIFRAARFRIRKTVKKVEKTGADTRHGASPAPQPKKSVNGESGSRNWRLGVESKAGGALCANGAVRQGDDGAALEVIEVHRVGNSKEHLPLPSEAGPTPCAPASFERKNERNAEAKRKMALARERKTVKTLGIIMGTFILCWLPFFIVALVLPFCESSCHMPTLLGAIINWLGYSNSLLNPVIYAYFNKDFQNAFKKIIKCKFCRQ

[6] = biological target: T5, 5-hydroxytryptamine receptor 1A (Homo sapiens) (UniProt P08908); assay: Agonist activity at recombinant human 5-HT1A receptor expressed in HeLa cell membranes assessed as induction of [35S]GTPgammaS binding preincubated for 20 mins followed by [35S]GTPgammaS addition measured after 30 mins by liquid scintillation counting method; format: functional
T5 sequence (whole entry): T4 sequence (P08908 whole entry)
Procedure, shortened: (§2)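 HeLa membranes with recombinant human 5-HT1A (50-70 µg protein) in 20 mM HEPES, 3 mM MgSO4, 120 mM NaCl, pH 7.4. Pre-incubated with 30 µM GDP and drug (0.01 nM–10 µM) for 20 min at 30 °C, then 200 pM [35S]GTPγS added for 30 min at 30 °C. Nonspecific binding defined with 10 µM GTPγS. Filtration and scintillation counting. Emax and pD2 taken from concentration–response fits.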

[7] = biological target: T5, 5-hydroxytryptamine receptor 1A (Homo sapiens); assay: Agonist activity at recombinant human 5-HT1A receptor expressed in HeLa cell membranes assessed as induction of [35S]GTPgammaS binding up to 10 uM preincubated for 20 mins followed by [35S]GTPgammaS addition measured after 30 mins by liquid scintillation counting method relative to serotonin; format: functional; procedure, shortened: as §2
[8] = Apparent permeability from apical to basolateral side in MDCK2-MDR1 cells at 75 uM after 120 mins by UV-Visible spectrophotometric method; format: ADME, cell-based, Canis lupus familiaris, MDCK-II; conditions: dog, MDCK-MDR1
Procedure, shortened: (§3)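 MDCKII-MDR1 cells seeded at 100,000 cells/cm² on Transwell inserts (0.4 µm pores); monolayers with TEER 800 Ohm cm² used. Equilibrated 30 min at 37 °C in pH 7.4 bicarbonate/glucose transport medium. Receiver sampled after 120 min at 37 °C, 5% CO2, quantified by UV-Vis. Papp calculated from acceptor/initial concentration. Triplicate wells, three experiments.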

[9] = Efflux ratio of apparent permeability from basolateral to apical over apical to basolateral side in MDCK2-MDR1 cells at 75 uM after 120 mins by UV-Visible spectrophotometric method; format: ADME, cell-based, Canis lupus familiaris; conditions: dog, MDCK-MDR1
[10] = Neuroprotective activity against rotenone-induced cell death in human SH-SY5Y cells assessed as increase in cell viability at 0.1 uM after 24 hrs by MTT assay; format: functional
Procedure, shortened: (§4)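 SH-SY5Y cells seeded at 10,000 cells/well and grown 24 h at 37 °C, 5% CO2. Then co-incubated 24 h with compound at 0.1 μM plus one insult: H2O2 195 μM, oligomycin A 30 μM or rotenone 75 μM. Viability read by MTT at 570 nm. Given as percent neuroprotection ± SD from three independent experiments.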

[11] = Apparent permeability from basolateral to apical side in MDCK2-MDR1 cells at 75 uM after 120 mins by UV-Visible spectrophotometric method; format: ADME, cell-based, Canis lupus familiaris, MDCK-II; conditions: dog, MDCK-MDR1; procedure, shortened: as §3
[12] = Neuroprotective activity against H2O2-induced cell death in human SH-SY5Y cells assessed as increase in cell viability at 0.1 uM after 24 hrs by MTT assay; format: functional; procedure, shortened: as §4
[13] = Neuroprotective activity against H2O2-induced cell death in human SH-SY5Y cells assessed as increase in cell viability at 1 uM after 24 hrs by MTT assay; format: functional
Procedure, shortened: (§5)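 SH-SY5Y cells seeded at 10,000 cells/well and grown 24 h at 37 °C, 5% CO2. Then co-incubated 24 h with compound at 1 μM plus one insult: H2O2 195 μM, oligomycin A 30 μM or rotenone 75 μM. Viability read by MTT at 570 nm. Given as percent neuroprotection ± SD from three independent experiments.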

[14] = Neuroprotective activity against oligomycin A-induced cell death in human SH-SY5Y cells assessed as increase in cell viability at 0.1 uM after 24 hrs by MTT assay; format: functional; procedure, shortened: as §4
[15] = Neuroprotective activity against oligomycin A-induced cell death in human SH-SY5Y cells assessed as increase in cell viability at 1 uM after 24 hrs by MTT assay; format: functional; procedure, shortened: as §5
[16] = Neuroprotective activity against rotenone-induced cell death in human SH-SY5Y cells assessed as increase in cell viability at 1 uM after 24 hrs by MTT assay; format: functional; procedure, shortened: as §5
Mus musculus = assay: Analgesic activity in Swiss CD1 mouse assessed reduction in formalin-induced inflammatory pain by measuring reduction in time spent in licking or biting formalin injected hind paw at 10 mg/kg, ip pretreated for 15 mins followed by formalin injection measured every 5 mins for 10 to 60 mins; format: functional, organism-based
Procedure, shortened: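 Male Swiss […] mice, 25-30 g. Dosed i.p. in saline with 10% DMSO (5 ml/kg) 15 min before 5% formalin (10 µl) into the right hind paw. […] 8-10 mice per group; mean ± SEM; two-way repeated-measures ANOVA with Bonferroni post hoc test; scored blind.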

SMILES	Ki [2]	Ki [3]	Ki [4]	Ki [5]	pD2 [6]	also measured
C=C(C)[C@H]1Cc2c(ccc3c2O[C@@H]2COc4cc(OC)c(OC)cc4[C@@H]2C3=O)O1 [ROTENONE]						IC50 at 24 h [1]: 74100 nM
c1ccc(OCCNCC2COC3(CCCCC3)O2)cc1 (stereo not given)	550 nM	977 nM	> 1000 nM			
COc1cccc(OC)c1OCCNCC1COC2(CCCCC2)O1 (stereo not given)	1780 nM	> 1000 nM	> 1000 nM			
c1ccc(OCCNCC2CSC3(CCCCC3)O2)cc1 (stereo not given)	214 nM	437 nM	> 1000 nM	22.9 nM		
COc1ccccc1N1CCN(CC2CSC3(CCCCC3)O2)CC1 (stereo not given)	38.9 nM	191 nM	57.5 nM	5.01 nM		
OO [HYDROGEN PEROXIDE]						IC50 at 24 h [1]: 195000 nM
c1ccc(OCCNCC2CSC3(CCCCC3)S2)cc1 (stereo not given)	123 nM	550 nM	> 1000 nM	1.55 nM	8.27	Emax [7]: 85%
COc1ccccc1N1CCN(CCN2C(=O)CC3(CCCC3)CC2=O)CC1					9.27	
COc1ccccc1N1CCN(CC2CSC3(CCCCC3)S2)CC1 (stereo not given)	100 nM	407 nM	200 nM	3.02 nM	8.61	Emax [7]: 37%
CC[C@H]1/C=C/C=C/C[C@@H](C)[C@H](O)[C@@](C)(O)C(=O)[C@@H](C)[C@H](O)[C@@H](C)C(=O)[C@@H](C)[C@H](O)[C@@H](C)/C=C/C(=O)O[C@@H]2[C@H](C)[C@H](CC1)O[C@]1(CC[C@H](C)[C@H](C[C@@H](C)O)O1)[C@H]2C [OLIGOMYCIN]						IC50 at 24 h [1]: 29000 nM
COc1ccccc1OCCNCC1COC2(CCCCC2)O1 (stereo not given)	95.5 nM	389 nM	229 nM			
COc1ccccc1OCCNCC1CSC2(CCCCC2)S1 (stereo not given)	34.7 nM	195 nM	186 nM	0.933 nM	9.58	Papp A→B at 2 h, 75 µM [8]: 11.1 ×10⁻⁶ cm/s; efflux ratio at 2 h, 75 µM [9]: 0.98; Activity [10]: 62%; Papp B→A at 2 h, 75 µM [11]: 10.9 ×10⁻⁶ cm/s; Activity [12]: 83%; Activity [13]: 66%; Activity [14]: 81%; Activity [15]: 86%; Emax [7]: 74%; IC50 at 24 h [1]: 51000 nM; Activity [16]: 66%; Activity (Mus musculus): Active
COc1ccccc1N1CCN(CC2COC3(CCCCC3)O2)CC1 (stereo not given)					8.61	
COc1ccccc1OCCNCC1CSC2(CCCCC2)O1 (stereo not given)	32.4 nM	219 nM	269 nM	2.24 nM		
